What all share (type): functional
One assay deals with A549. Briefly: Growth inhibition of human A549/ATCC cells assessed as growth percentage at 10 uM incubated for 48 hrs by sulforhodamine B assay relative to control. The following applies: A549, 48 h, read-out: Activity. In short, it runs like this:
(§1)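 NCI-60 one-dose screen: cells in RPMI 1640 with 5% FBS and 2 mM L-glutamine, plated at 5,000–40,000 cells/well and preincubated 24 h at 37 °C, 5% CO2. Compound is added from a DMSO stock to a final 10 µM and incubated 48 h. Cells are TCA-fixed and stained with sulforhodamine B, read at 515 nm. Output is % growth versus untreated control, with a time-zero plate.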
(In general: The SRB assay estimates cell density from bound dye.)

For another assay, the system named is PC-3. Briefly: Growth inhibition of human PC3 cells assessed as growth percentage at 10 uM incubated for 48 hrs by sulforhodamine B assay relative to control. The following applies: PC-3, 48 h, read-out: Activity. In short, it runs like this: (§2)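 NCI-60 single-dose screen. Cells were grown in RPMI 1640 with 5% FBS and 2 mM L-glutamine and plated at 5,000–40,000 cells/well. After an overnight preincubation at 37 °C in 5% CO2, compound was added at a final 10 µM from a DMSO stock, with DMSO/PBS controls. After 48 h, cells were TCA-fixed and stained with 0.4% SRB, and absorbance was read at 515 nm. Growth is given as a percentage of untreated control.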

The subject of a further assay is TK-10. Briefly: Growth inhibition of human TK10 cells assessed as growth percentage at 10 uM incubated for 48 hrs by sulforhodamine B assay relative to control. The following applies: TK-10, 48 h, read-out: Activity. Summed up: as §2
In the next assay the test system is CCRF-CEM. As to the kind of experiment: Growth inhibition of human CCRF-CEM cells assessed as growth percentage at 10 uM incubated for 48 hrs by sulforhodamine B assay relative to control. The following applies: read-out: Activity. In short, it runs like this:
as §1

The next assay concerns Hs-578T. As to the kind of experiment: Growth inhibition of human Hs 578T cells assessed as growth percentage at 10 uM incubated for 48 hrs by sulforhodamine B assay relative to control. The following applies: read-out: Activity. Summed up:
(§3)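 NCI-60 one-dose screen. Cells in RPMI 1640 with 5% FBS and 2 mM L-glutamine, seeded at 5,000–40,000 cells/well according to doubling time, and preincubated overnight at 37 °C, 5% CO2. A time-zero plate was TCA-fixed at drug addition. Compound from DMSO stock, final 10 µM, 48 h; DMSO vehicle controls. Fixation with TCA, 10% final (16% for suspension cells). SRB stain, Tris solubilization, A515. Result given as % growth versus untreated cells.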

In a further assay the test system is HL-60(TB). Briefly: Growth inhibition of human HL-60(TB) cells assessed as growth percentage at 10 uM incubated for 48 hrs by sulforhodamine B assay relative to control. The following applies: HL-60, 48 h, read-out: Activity. Summed up: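 NCI-60 single-dose screen. Cells in RPMI 1640 with 5% FBS and 2 mM L-glutamine are plated at 5,000–40,000 cells/well and preincubated overnight at 37 °C, 5% CO2. Compound is added from a DMSO stock at 10 µM final for 48 h. Cells are TCA-fixed (suspension cells 16% final) and stained with SRB. Absorbance is read at 515 nm, and percentage growth is calculated against untreated controls with a time-zero plate.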

The next assay relates to K562. As to the kind of experiment: Growth inhibition of human K562 cells assessed as growth percentage at 10 uM incubated for 48 hrs by sulforhodamine B assay relative to control. The following applies: K562, 48 h, read-out: Activity. In short, it runs like this: as §3
In another assay the test system is MOLT-4. Briefly: Growth inhibition of human MOLT4 cells assessed as growth percentage at 10 uM incubated for 48 hrs by sulforhodamine B assay relative to control. The following applies: MOLT-4, 48 h, read-out: Activity. In short, it runs like this:
as §3

For a further assay, the system named is MCF7. Briefly: Growth inhibition of human MCF7 cells assessed as growth percentage at 10 uM incubated for 48 hrs by sulforhodamine B assay relative to control. The following applies: MCF7, 48 h, read-out: Activity. Summed up: as §3
The next assay deals with HCT-116. Briefly: Growth inhibition of human HCT116 cells assessed as growth percentage at 10 uM incubated for 48 hrs by sulforhodamine B assay relative to control. The following applies: HCT-116, 48 h, read-out: Activity. Summed up:
as §1

Another assay relates to SW-620. As to the kind of experiment: Growth inhibition of human SW620 cells assessed as growth percentage at 10 uM incubated for 48 hrs by sulforhodamine B assay relative to control. The following applies: SW-620, 48 h, read-out: Activity. In short, it runs like this: as §2
The test system of a further assay is UO-31. As to the kind of experiment: Growth inhibition of human UO31 cells assessed as growth percentage at 10 uM incubated for 48 hrs by sulforhodamine B assay relative to control. The following applies: UO-31, 48 h, read-out: Activity. Summed up:
as §2

For the next assay, the system named is COLO 205. As to the kind of experiment: Growth inhibition of human COLO205 cells assessed as growth percentage at 10 uM incubated for 48 hrs by sulforhodamine B assay relative to control. The following applies: COLO 205, 48 h, read-out: Activity. In short, it runs like this: as §1
A further assay deals with SK-MEL-5. As to the kind of experiment: Growth inhibition of human SK-MEL-5 cells assessed as growth percentage at 10 uM incubated for 48 hrs by sulforhodamine B assay relative to control. The following applies: SK-MEL-5, 48 h, read-out: Activity. In short, it runs like this:
as §2

The test system of a further assay is IGROV-1. Briefly: Growth inhibition of human IGROV1 cells assessed as growth percentage at 10 uM incubated for 48 hrs by sulforhodamine B assay relative to control. The following applies: IGROV-1, 48 h, read-out: Activity. Summed up:
as §3

A further assay deals with U-251. Briefly: Growth inhibition of human U251 cells assessed as growth percentage at 10 uM incubated for 48 hrs by sulforhodamine B assay relative to control. The following applies: U-251, 48 h, read-out: Activity. Summed up:
as §2

In another assay the test system is CAKI-1. As to the kind of experiment: Growth inhibition of human Caki1 cells assessed as growth percentage at 10 uM incubated for 48 hrs by sulforhodamine B assay relative to control. The following applies: CAKI-1, 48 h, read-out: Activity. In short, it runs like this:
as §1

In a further assay the test system is HT-29. As to the kind of experiment: Growth inhibition of human HT-29 cells assessed as growth percentage at 10 uM incubated for 48 hrs by sulforhodamine B assay relative to control. The following applies: HT-29, 48 h, read-out: Activity. In short, it runs like this:
as §3

The subject of a further assay is NCI-H226. As to the kind of experiment: Growth inhibition of human NCI-H226 cells assessed as growth percentage at 10 uM incubated for 48 hrs by sulforhodamine B assay relative to control. The following applies: NCI-H226, 48 h, read-out: Activity. In short, it runs like this:
as §3

A further assay relates to SNB-75. Briefly: Growth inhibition of human SNB75 cells assessed as growth percentage at 10 uM incubated for 48 hrs by sulforhodamine B assay relative to control. The following applies: SNB-75, 48 h, read-out: Activity. Summed up:
as §2

The test system of a further assay is SF-539. Briefly: Growth inhibition of human SF539 cells assessed as growth percentage at 10 uM incubated for 48 hrs by sulforhodamine B assay relative to control. The following applies: SF-539, 48 h, read-out: Activity. In short, it runs like this:
as §2

Another assay relates to MDA-MB-468. Briefly: Growth inhibition of human MDA-MB-468 cells assessed as growth percentage at 10 uM incubated for 48 hrs by sulforhodamine B assay relative to control. The following applies: MDA-MB-468, 48 h, read-out: Activity. In short, it runs like this: as §3
For another assay, the system named is MDA-MB-435. Briefly: Growth inhibition of human MDA-MB-435 cells assessed as growth percentage at 10 uM incubated for 48 hrs by sulforhodamine B assay relative to control. The following applies: MDA-MB-435, 48 h, read-out: Activity. Summed up:
as §3

In a further assay the test system is M14. As to the kind of experiment: Growth inhibition of human M14 cells assessed as growth percentage at 10 uM incubated for 48 hrs by sulforhodamine B assay relative to control. The following applies: M14, 48 h, read-out: Activity. In short, it runs like this: as §3

Our source for the growth values is ChEMBL document CHEMBL4406880, “Design, synthesis, and bioactivity of dihydropyrimidine derivatives as kinesin spindle protein inhibitors” (Bioorg Med Chem, 2019).

On to `CC1=C(C(=O)OCc2ccccc2)C(c2ccc3c(c2)OCO3)NC(=O)N1` (racemic), for which the growth at 10 µM with A549 amounted to 106%; with PC-3, 84.5%; in the assay on TK-10, 101%; in the assay with CCRF-CEM it was 103%; with Hs-578T it was 98.1%; in the assay with HL-60(TB), 97%. The growth at 10 µM was determined as 107% with K562; 104% in the assay with MOLT-4; 101% with MCF7; 88.3% in the assay with HCT-116; 109% in the assay with SW-620; 83.1% with UO-31. Moreover, the growth at 10 µM was determined as 116% in the assay on COLO 205; 89.8% in the assay with SK-MEL-5; 97.2% in the assay with IGROV-1; 99.5% in the assay on U-251; 89.5% in the assay on CAKI-1; 109% with HT-29. Moreover, the growth at 10 µM in the assay on NCI-H226 amounted to 95.9%; in the assay with SNB-75, 96%; with SF-539, 97.8%; with MDA-MB-468, 92%; with MDA-MB-435, 103%; with M14, 97.4%.

`CC1=C(C(=O)c2ccccc2)C(c2ccc3c(c2)OCO3)NC(=S)N1` (racemic): the growth at 10 µM is 40.3% with A549; 61.5% in the assay on PC-3; 66% in the assay with TK-10; 41.2% in the assay with CCRF-CEM; 23.4% in the assay with Hs-578T; 2.6% in the assay on HL-60(TB). Further, the growth at 10 µM amounted to 24.6% with K562; 36.6% with MOLT-4; 22% in the assay with MCF7; 20.1% in the assay on HCT-116; 24.2% in the assay on SW-620; 55.7% in the assay on UO-31. For the same molecule, the growth at 10 µM with COLO 205 came out at 47.6%; in the assay with SK-MEL-5 it was 28.2%; with IGROV-1 it was 46.1%; in the assay on U-251, 37.5%; with CAKI-1, 35.6%; in the assay on HT-29, 18.5%. Moreover, the growth at 10 µM with NCI-H226 was 66.5%; in the assay on SNB-75, -1.4%; in the assay with SF-539 it was 36.4%; in the assay with MDA-MB-468, 54.3%; with MDA-MB-435, -49.5%; in the assay with M14, 34.6%.

As for `CC(=O)N1C(=S)NC(C)=C(C(=O)OCc2ccccc2)C1c1ccc2c(c1)OCO2` (racemic), the growth at 10 µM is 95.6% in the assay on A549; 81.3% in the assay on PC-3; 100% in the assay on TK-10; 76.8% in the assay with Hs-578T; 33.6% in the assay with HL-60(TB); 55.4% in the assay with K562. In addition, the growth at 10 µM in the assay with MOLT-4 is 58.7%; in the assay with MCF7, 92.1%; with HCT-116, 41.4%; with SW-620 it was 65.3%; with UO-31 it was 85.4%; in the assay with COLO 205, 91.8%. Besides, the growth at 10 µM was 91.2% in the assay with SK-MEL-5; 98% with IGROV-1; 58.2% in the assay with U-251; 92.4% with CAKI-1; 52.2% in the assay with HT-29; 96.3% with NCI-H226. The growth at 10 µM amounted to 80.4% with SNB-75; 84.2% with SF-539; 78.9% with MDA-MB-468; 60.1% with MDA-MB-435; 54% in the assay with M14.
